This is a sample that favours compounds with a hit; in the whole collection about 4.5% have one here.
TAAR1 agonist – human TAAR1 agonism; Q96RJ0; 360,000 compounds, 0.99% hits; activation, % at 3 µM; CHO RD-HGA16 TAAR1, Fluo-8 calcium fluorescence; vehicle wells 0%, saturating PEA agonist 100%;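 active means activation above the mean activation of all test compounds in the run plus 3 SD, cut at about 38% in these data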
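System: CHO-derived RD-HGA16 cells with stable Gα16 and human TAAR1. Times: 17-24 h plating, Fluo-8 75 min 37 °C, 30 min RT. Measured by: calcium-sensitive Fluo-8 signal, excitation 470-495, emission 515-575 nm. Read-out basis: % activation relative to PEA EC100 response. Control set: DMSO and PEA EC100. Repeats: no replicates (n 1).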
GPR7 antag – blocks human GPR7 receptor signaling | P48145 | GPR7-expressing cells, fluorescence antagonist assay | inhibition, % at 4.4 µM | 290,000 compounds, 1.1% hits | AID 1861; in the data active means inhibition above about 16%, passing the limit was not always enough;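 further: cells stimulated with the agonist NPW; 0% = agonist with vehicle and 100% = vehicle without agonist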
OX1R antag-1 – antagonists of human orexin 1 receptor (OX1R) | OX1R-expressing cells, FRET antagonist read-out | inhibition, % at 6.6 µM | 330,000 compounds, 1.8% hits | O43613; in the data active means inhibition mostly above about 38%, no sharp cut-off; inactive means mostly below about 40%;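 further: 0% = agonist challenge alone and 100% = reference antagonist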
Target sequence (O43613 whole entry, looked up): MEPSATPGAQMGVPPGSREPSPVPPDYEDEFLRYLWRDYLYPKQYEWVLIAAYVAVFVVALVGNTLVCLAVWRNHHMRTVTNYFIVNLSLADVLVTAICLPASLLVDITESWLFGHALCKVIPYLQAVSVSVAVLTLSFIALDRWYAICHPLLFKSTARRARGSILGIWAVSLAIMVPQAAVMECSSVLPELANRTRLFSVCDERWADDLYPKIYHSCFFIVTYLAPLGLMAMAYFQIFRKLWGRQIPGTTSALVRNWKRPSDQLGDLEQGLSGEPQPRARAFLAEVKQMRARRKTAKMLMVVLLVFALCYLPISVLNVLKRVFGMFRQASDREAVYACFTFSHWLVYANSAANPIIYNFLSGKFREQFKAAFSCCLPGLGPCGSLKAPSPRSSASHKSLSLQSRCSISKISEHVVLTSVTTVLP
OX1R antag-2 – human HCRTR1 antagonism; CHO/OX1R cells, Fluo-8 calcium fluorescence, orexin A; inhibition, % at 5 µM; 330,000 compounds, 0.43% hits; AID 434989;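 active means inhibition above its plate's threshold, mean inhibition of all tested compounds on the plate plus 3 SD, cut at about 37% in these data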;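 further: 0% = orexin A challenge wells and 100% = SB-334867-A antagonist wells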
CHO parental Ca – signal in parental CHO cells, OX1R antagonist counter-screen; parental CHO-K1, ATP-induced calcium, Fluo-8 fluorescence; 330,000 compounds, 0.63% hits; inhibition, % at 5.6 µM;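 active means inhibition above that plate's mean sample inhibition plus 3 SD, cut at about 26% in these data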;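 further: 0% = ATP-challenged DMSO wells and 100% = DMSO wells without ATP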
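Test system: untransfected parental CHO cell line. Compound: one dose, 5.6 µM nominal. Detection: intracellular calcium via Fluo-8 no-wash fluorescent dye. Measure: % inhibition. Benchmarks: ATP-challenged DMSO wells low, unchallenged DMSO wells high.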
TAAR1 antag – human TAAR1 antagonism | Q96RJ0 | CHO RD-HGA16 TAAR1, Fluo-8 calcium fluorescence, antagonist | inhibition, % at 3 µM | 360,000 compounds, 1.5% hits;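 active means inhibition above a per-plate cutoff, the mean inhibition of test compounds on that plate plus 3 SD, cut at about 49% in these data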;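 further: 0% = DMSO plus EC80 beta-PEA response and 100% = DMSO alone without agonist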
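System: RD-HGA16 CHO cells with stable hTAAR1 and Gα16 | Probe or stimulus: EC80 β-phenethylamine stimulus | Dosing: 3 µM, single point | Times: Dye loading 75 min at 37 °C, then 30 min room temperature | Measured by: Fluo-8 calcium-sensitive fluorescence | Read-out basis: % inhibition of agonist calcium response | Replicates: n of 1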
Active calls of the source: *; / = no result given.

SMILES | TAAR1 agonist | GPR7 antag | OX1R antag-1 | OX1R antag-2 | CHO parental Ca | TAAR1 antag
COc1ccc(C(=O)O/N=C(\N)c2ccc(OC)c(OC)c2)c(OC)c1 | / | -7 | 63* | 8 | -6 | /
CC1Cc2ccccc2N1Cc1cc(=O)n2ccsc2n1 (configuration not stated) | -1 | 3 | 37 | -27 | -8 | 0
CC1CC(C)CN(C(=S)Nc2ccc(SC(F)F)cc2)C1 (configuration not stated) | 41* | 4 | 19 | 5 | -9 | 15
CCCSc1nnc(NC(=O)Nc2ccccc2)s1 | 40* | -5 | 23 | -10 | -15 | 8
COCC(C)NC(C(=O)Nc1ccc(Cl)c([N+](=O)[O-])c1)c1ccccc1 (configuration not stated) | -1 | -5 | 11 | -18 | 81* | -16
COc1cc2sc3ccc(C#Cc4ccccn4)cc3c(=O)c2cc1OC | 9 | / | 41 | -12 | -20 | 24
OC(CNCCc1ccc(C(F)(F)F)cc1)COC(c1ccccc1)c1ccccc1 (configuration not stated) | 35 | 31 | -5 | 49* | 89* | 35
CC(=O)N1CCN(c2ccccc2NC(=O)COc2ccc(Cl)cc2Cl)CC1 | 30 | 19* | 37 | -23 | -8 | 40
C/C(=N/NC(=O)c1cc2ccccc2cc1O)C1C(=O)c2ccccc2C1=O | 9 | 2 | 65* | 12 | -8 | -2
CN(C(=O)c1cc(-c2cccs2)nn1-c1ccccc1)C1CCS(=O)(=O)C1 (configuration not stated) | 0 | / | / | / | / | 21
CCn1c(NCc2ccc(N(C)C)cc2)nc2ccccc21 | 9 | -1 | 25 | -18 | -11 | -7
COc1cc(/C=C2/SC(=S)NC2=O)ccc1OS(=O)(=O)c1ccc(C)cc1 | / | 5 | 64* | 10 | 6 | /
COC(=O)Nc1ccc(S(=O)(=O)Nc2ccc(C)cc2)cc1 | / | 0 | / | / | / | /
CCSc1nnc(-c2cc(Br)ccc2N=Cc2c(C)[nH]n(-c3ccccc3)c2=O)c(=O)[nH]1 | -1 | 6 | 75* | -18 | -11 | -18
O=C(CNC(=O)c1ccccc1)N=Nc1c(O)[nH]c2ccc(Br)cc12 | -3 | 0 | 21 | -18 | -3 | 2
Cc1cc2cc3c(cc2nc1SCc1ccccn1)OCCO3 | 5 | 7 | 25 | -9 | -12 | -23
C/C(=N\NC(=O)c1ccc([N+](=O)[O-])cc1)c1cc2ccccc2oc1=O | 1 | -16 | 68* | -2 | 0 | -3
COc1cc(C(=O)Nc2scc(-c3ccc(Br)cc3)c2C(=O)O)cc(OC)c1OC | 7 | -12 | 54* | -4 | -9 | 28
CN(CC(=O)Nc1ccc(F)cc1)C(=O)CSc1nc2ncc(Cl)cc2[nH]1 | 3 | -5 | 17 | -8 | -17 | -23
C/C(=N\NC1=NCCN1)c1ccc(N)c([N+](=O)[O-])c1 | 5 | 2 | 33 | -8 | -3 | -4
Fc1ccc2nc(C3CCCCN3Cc3nc(CC4CC4)no3)[nH]c2c1 (configuration not stated) | 3 | 19* | 17 | -40 | -17 | -3
COc1ccc(-n2nc(C(=O)NCC(=O)N3CCN(c4ccccn4)CC3)c3ccccc3c2=O)cc1OC | 12 | -11 | 14 | -24 | -24 | 57*
O=S(=O)(NCC1CCCO1)c1ccc(-c2ccc(S(=O)(=O)NCC3CCCO3)cc2)cc1 (configuration not stated) | 9 | 3 | 21 | 40* | 41* | 16
CCOC(=O)c1c(NC(=O)CSc2c[nH]c3ccccc23)sc2c1CCCC2 | 0 | -2 | 1 | -19 | 0 | 1
NS(=O)(=O)c1ccc(NC(=O)Nc2ccc(Cl)cc2)cc1 | 41* | 2 | 5 | 0 | 7 | 38
SMILES | TAAR1 agonist | GPR7 antag | OX1R antag-1 | OX1R antag-2 | CHO parental Ca | TAAR1 antag
O=C(O)c1c2c(nc3ccccc13)/C(=C/c1ccc(OC(F)F)cc1)CCC2 | -2 | 5 | 35 | 8 | 7 | 11
Cc1nn(-c2ccccc2)c2sc(C(=O)NNC(=O)COc3ccccc3)cc12 | 2 | -2 | 49* | -9 | -6 | -6
CCOC(=O)c1nc2c(=O)n(C)c(=O)n(C)c2n(C)c1=O | 2 | / | 48* | 7 | -13 | -23
NS(=O)(=O)c1ccc(CCNC(=O)C2CCCN2C(=O)c2cccs2)cc1 (configuration not stated) | 4 | / | / | / | / | -26
CC(C)(C)C(=O)NC(=S)NNC(=O)C(c1ccccc1)c1ccccc1 | / | 90* | 1 | 93* | 79* | /
Cn1cnc([N+](=O)[O-])c1S(=O)(=O)Oc1cccc2ccccc12 | 1 | / | / | / | / | 26
Cc1ccc(OCCNS(=O)(=O)c2ccc(N3CCCC3=O)cc2)cc1 | 4 | -7 | 26 | 18 | 16 | -1
Cc1cccc(-c2ocnc2C(=O)Nc2ccccc2NC(=O)c2ccccn2)c1 | -2 | -20 | 66* | -26 | -12 | 18
O=C1NC(=Nc2ccccc2Cl)S/C1=C\c1cc([N+](=O)[O-])ccc1O | 12 | -10 | 72* | 7 | 14 | 27
O=C(CNC(=O)c1ccc(Br)cc1)c1ccccc1 | 0 | -5 | 6 | -8 | 10 | 10
Cc1cc(C)n2nc(CNS(=O)(=O)c3ccc([N+](=O)[O-])cc3)nc2n1 | 0 | 2 | 51* | 5 | 9 | -18
CC(OC(=O)CC1Sc2ccccc2NC1=O)C(=O)N(C)Cc1ccccc1 (configuration not stated) | 4 | / | / | / | / | 5
C=CCc1cccc(CNc2cnc3ccccc3c2)c1O | 8 | 7 | 49 | 21 | 72* | 34
Cc1ccc(CNC(=S)NC2CCC(C(C)(C)C)CC2)cc1 (configuration not stated) | 0 | -22 | / | / | / | 6
NNC(=S)Nc1cccc(-c2n[nH]c(=S)o2)c1 | 8 | -7 | 8 | -11 | -7 | -7
Nc1ccn([C@@H]2O[C@H](C(=O)N[C@H](Cc3ccccc3)C(=O)N3CCSC3)[C@@H](O)[C@H]2O)c(=O)n1 | 0 | / | / | / | / | 0
CCCCCCCCN1C(=O)[C@H](CC(=O)NCCCN2CCCC2=O)C[C@@]2(C(=O)OC)CCCCC=C12 | 4 | / | / | / | / | 13
O=C(CNC(=O)c1cccs1)OCC(=O)c1ccc([N+](=O)[O-])cc1 | 0 | -7 | 34 | 4 | -11 | -12
